Laboratory results taken from ChEMBL document CHEMBL2176963, “Design, synthesis, and biological evaluation of 3-(1H-1,2,3-triazol-1-yl)benzamide derivatives as Potent Pan Bcr-Abl inhibitors including the threonine(315)→isoleucine(315) mutant” (J Med Chem, 2012).
The source made the active and inactive calls. The rule behind the calls is not given here.

Key:
K562 [1] = assay: Antiproliferative activity against imatinib-resistant human K562 cells expressing Bcr-Abl Q252H mutant after 72 hrs by CCK-8 assay; conditions: K562, 72 h
[2] = Antiproliferative activity against mouse BA/F3 cells expressing Bcr-Abl Y253F mutant after 72 hrs by CCK-8 assay; conditions: BaF3, 72 h
[3] = Antiproliferative activity against mouse BA/F3 cells expressing Bcr-Abl M351T mutant after 72 hrs by CCK-8 assay; conditions: BaF3, 72 h
K562 [4] = assay: Induction of apoptosis in human K562 cells expressing wild type Bcr-Abl using annexin-V-FITC and 7-AAD staining by flow cytometer; assay type: functional, cell-based
[5] = tested on: Tyrosine-protein kinase ABL1 (Mus musculus), P00520 [T315I]; assay: Inhibition of Bcr-Abl T315I mutant-mediated CrkL phosphorylation in mouse BA/F3 cells by Western blot analysis; assay type: cell-based; conditions: BaF3
Tyrosine-protein kinase ABL1 (Mus musculus), P00520 [T315I], sequence (P00520 whole entry T315I): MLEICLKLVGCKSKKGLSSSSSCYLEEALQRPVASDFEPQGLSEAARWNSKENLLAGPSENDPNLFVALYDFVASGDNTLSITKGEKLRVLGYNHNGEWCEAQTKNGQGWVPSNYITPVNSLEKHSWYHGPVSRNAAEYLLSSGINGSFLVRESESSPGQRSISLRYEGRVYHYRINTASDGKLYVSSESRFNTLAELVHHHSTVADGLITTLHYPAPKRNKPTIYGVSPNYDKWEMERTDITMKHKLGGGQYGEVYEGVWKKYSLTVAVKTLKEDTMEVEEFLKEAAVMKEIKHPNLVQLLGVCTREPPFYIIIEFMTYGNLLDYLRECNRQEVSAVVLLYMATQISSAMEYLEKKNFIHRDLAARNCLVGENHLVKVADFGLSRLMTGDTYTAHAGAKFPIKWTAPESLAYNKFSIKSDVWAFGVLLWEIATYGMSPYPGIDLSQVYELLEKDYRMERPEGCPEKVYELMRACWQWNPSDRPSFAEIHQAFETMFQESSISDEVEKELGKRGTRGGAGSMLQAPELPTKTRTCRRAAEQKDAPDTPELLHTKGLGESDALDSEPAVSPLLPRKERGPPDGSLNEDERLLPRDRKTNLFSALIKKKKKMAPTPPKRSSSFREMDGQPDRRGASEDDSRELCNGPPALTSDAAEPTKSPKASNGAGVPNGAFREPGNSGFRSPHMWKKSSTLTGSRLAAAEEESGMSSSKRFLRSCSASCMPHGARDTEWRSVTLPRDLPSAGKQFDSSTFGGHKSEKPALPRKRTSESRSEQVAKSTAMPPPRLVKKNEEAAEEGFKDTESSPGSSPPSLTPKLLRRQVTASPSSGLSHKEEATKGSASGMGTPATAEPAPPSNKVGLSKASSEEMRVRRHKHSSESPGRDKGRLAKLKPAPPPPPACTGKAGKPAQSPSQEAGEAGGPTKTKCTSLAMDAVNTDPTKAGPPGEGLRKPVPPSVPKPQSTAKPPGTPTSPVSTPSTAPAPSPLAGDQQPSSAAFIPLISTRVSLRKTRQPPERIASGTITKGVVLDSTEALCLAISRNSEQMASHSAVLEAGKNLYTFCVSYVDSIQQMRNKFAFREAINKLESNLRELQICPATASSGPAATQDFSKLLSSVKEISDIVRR
Method in brief: (§1)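 K562 or Ba/F3 Bcr-Abl T315I cells were treated with graded concentrations, lysed in 1× SDS sample buffer, sonicated and boiled. Lysates were run on 8−12% SDS-PAGE and transferred to PVDF. Membranes were blocked in TBS with 0.1% Tween-20 and 5% nonfat milk, then probed with primary antibody and HRP-conjugated secondary. Blots shown represent three independent experiments.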

BaF3 [6] = assay: Effect on STAT5 protein level in mouse BA/F3 cells expressing Bcr-Abl T315I mutant by Western blot analysis; assay type: functional, cell-based; method in brief: as §1
[7] = Antiproliferative activity against mouse BA/F3 cells expressing Bcr-Abl Q252H mutant after 72 hrs by CCK-8 assay; conditions: BaF3, 72 h
[8] = Antiproliferative activity against mouse BA/F3 cells expressing Bcr-Abl F359V mutant after 72 hrs by CCK-8 assay; conditions: BaF3, 72 h
[9] = Antiproliferative activity against mouse BA/F3 cells expressing Bcr-Abl G250E mutant after 72 hrs by CCK-8 assay; conditions: BaF3, 72 h
[10] = Antiproliferative activity against mouse BA/F3 cells expressing Bcr-Abl Y253H mutant after 72 hrs by CCK-8 assay; conditions: BaF3, 72 h
BaF3 [11] = assay: Effect on Bcr-Abl T315I mutant protein level in mouse BA/F3 cells by Western blot analysis; assay type: functional, cell-based; method in brief: as §1
K562 [12] = assay: Effect on CrkL protein level in human K562 cells expressing wild type Bcr-Abl by Western blot analysis; assay type: functional, cell-based; method in brief: as §1
[13] = Antiproliferative activity against mouse BA/F3 cells expressing Bcr-Abl F486S mutant after 72 hrs by CCK-8 assay; conditions: BaF3, 72 h
[14] = Cell cycle arrest in mouse BA/F3 cells expressing Bcr-Abl T315I mutant assessed as accumulation at G0/G1 phase using propidium iodide staining by FACS analysis; assay type: functional, cell-based; conditions: BaF3
K562 [15] = assay: Effect on wild type Bcr-Abl protein level in human K562 cells by Western blot analysis; assay type: functional, cell-based; method in brief: as §1
cells = conditions: Mus musculus, BaF3, 72 h
[16] = Antiproliferative activity against mouse BA/F3 cells expressing Bcr-Abl H396P mutant after 72 hrs by CCK-8 assay; conditions: BaF3, 72 h
[17] = Antiproliferative activity against mouse BA/F3 cells expressing Bcr-Abl E255K mutant after 72 hrs by CCK-8 assay; conditions: BaF3, 72 h
[18] = Antiproliferative activity against mouse BA/F3 cells expressing Bcr-Abl M244V mutant after 72 hrs by CCK-8 assay; conditions: BaF3, 72 h
[19] = tested on: Tyrosine-protein kinase ABL1 (Mus musculus), P00520 [T315I]; assay: Inhibition of Bcr-Abl T315I mutant-mediated STAT5 phosphorylation in mouse BA/F3 cells by Western blot analysis; assay type: cell-based; conditions: BaF3; method in brief: as §1
[20] = tested on: Tyrosine-protein kinase ABL1 (Mus musculus), P00520 [T315I]; assay: Inhibition of Bcr-Abl T315I mutant phosphorylation in mouse BA/F3 cells by Western blot analysis; assay type: cell-based; conditions: BaF3; method in brief: as §1
[21] = Antiproliferative activity against mouse BA/F3 cells expressing Bcr-Abl H396R mutant after 72 hrs by CCK-8 assay; conditions: BaF3, 72 h
[22] = Antiproliferative activity against human KU812 cells expressing wild type Bcr-Abl after 72 hrs by CCK-8 assay; conditions: KU812, 72 h
K562 [23] = assay: Cell cycle arrest in human K562 cells expressing wild type Bcr-Abl assessed as accumulation at G0/G1 phase using propidium iodide staining by FACS analysis; assay type: functional, cell-based
[24] = Antiproliferative activity against mouse BA/F3 cells expressing wild type Bcr-Abl after 72 hrs by CCK-8 assay; conditions: BaF3, 72 h
[25] = Antiproliferative activity against mouse BA/F3 cells after 72 hrs by CCK-8 assay; conditions: BaF3, 72 h
[26] = Antiproliferative activity against mouse BA/F3 cells expressing Bcr-Abl E355G mutant after 72 hrs by CCK-8 assay; conditions: BaF3, 72 h
K562 [27] = assay: Effect on STAT5 protein level in human K562 cells expressing wild type Bcr-Abl by Western blot analysis; assay type: functional, cell-based; method in brief: as §1
BaF3 [28] = assay: Effect on CrkL protein level in mouse BA/F3 cells expressing Bcr-Abl T315I mutant by Western blot analysis; assay type: functional, cell-based; method in brief: as §1
K562 [29] = assay: Antiproliferative activity against human K562 cells expressing wild type Bcr-Abl after 72 hrs by CCK-8 assay; conditions: K562, 72 h
[30] = Antiproliferative activity against mouse BA/F3 cells expressing Bcr-Abl E255V mutant after 72 hrs by CCK-8 assay; conditions: BaF3, 72 h
BaF3 [31] = assay: Induction of apoptosis in mouse BA/F3 cells expressing Bcr-Abl T315I mutant using annexin-V-FITC and 7-AAD staining by flow cytometer; assay type: functional, cell-based

SMILES | IC50 (K562 [1]) | IC50 [2] | IC50 [3] | IC50 [7] | IC50 [8] | IC50 [9] | IC50 [10] | IC50 [13] | IC50 (cells) | IC50 [16] | IC50 [17] | IC50 [18] | IC50 [21] | IC50 [22] | IC50 [24] | IC50 [25] | IC50 [26] | IC50 (K562 [29]) | IC50 [30] | other results
Cc1ccc(C(=O)Nc2ccc(CN3CCN(C)CC3)c(C(F)(F)F)c2)cc1-n1cc(-c2cnc3[nH]ncc3c2)nn1 | 5.46 nM | 0.35 nM | 0.4 nM | 5.49 nM | 1.44 nM | 1.67 nM | 1.61 nM | 1.43 nM | 13.9 nM | 0.28 nM | 3.1 nM | 0.12 nM | 3.73 nM | 0.11 nM | 2.44 nM | 416 nM | 0.37 nM | 0.4 nM | 2.96 nM | Activity (K562 [4]): Active; inhibition [5]: Active; Activity (BaF3 [6]): inactive; Activity (BaF3 [11]): inactive; Activity (K562 [12]): inactive; Activity [14]: Active; Activity (K562 [15]): inactive; inhibition [19]: Active; inhibition [20]: Dose-dependent effect; Activity (K562 [23]): Active; Activity (K562 [27]): inactive; Activity (BaF3 [28]): inactive; Activity (BaF3 [31]): Active
CN1CCN(Cc2ccc(NC(=O)c3ccc(Cl)c(-n4cc(-c5cnc6[nH]ncc6c5)nn4)c3)cc2C(F)(F)F)CC1 | 3.91 nM | 0.52 nM | 0.45 nM | 7.55 nM | 2.31 nM | 1.97 nM | 2.97 nM | 4.17 nM | 11.9 nM | 0.3 nM | 2.75 nM | 0.61 nM | 5.4 nM | 0.08 nM | 2.49 nM | 372 nM | 0.3 nM | 0.43 nM | 3.41 nM | Activity (K562 [4]): Active; inhibition [5]: Active; Activity (BaF3 [6]): inactive; Activity (BaF3 [11]): inactive; Activity (K562 [12]): inactive; Activity [14]: Active; Activity (K562 [15]): inactive; inhibition [19]: Active; inhibition [20]: Dose-dependent effect; Activity (K562 [23]): Active; Activity (K562 [27]): inactive; Activity (BaF3 [28]): inactive; Activity (BaF3 [31]): Active
Cc1ccc(NC(=O)c2ccc(CN3CCN(C)CC3)cc2)cc1Nc1nccc(-c2cccnc2)n1 [IMATINIB] |  | 1440 nM | 424 nM | 3760 nM | 960 nM | 1860 nM | 17100 nM | 2550 nM | 3000 nM | 110 nM | 2950 nM | 129 nM | 2380 nM |  | 1830 nM | 18500 nM | 362 nM |  | 8620 nM | 
Cc1nc(Nc2ncc(C(=O)Nc3c(C)cccc3Cl)s2)cc(N2CCN(CCO)CC2)n1 [DASATINIB] |  | 0.58 nM | 0.83 nM | 6.55 nM | 1.94 nM | 0.51 nM | 1.29 nM | 1.71 nM | 1710 nM | 0.31 nM | 5.72 nM | 0.12 nM | 1.72 nM |  | 4.5 nM | 6590 nM | 0.58 nM |  | 1.91 nM | 
Cc1cn(-c2cc(NC(=O)c3ccc(C)c(Nc4nccc(-c5cccnc5)n4)c3)cc(C(F)(F)F)c2)cn1 [NILOTINIB] |  | 60.7 nM | 10.3 nM | 150 nM | 159 nM | 38.6 nM | 314 nM | 21 nM | 775 nM | 6.34 nM | 292 nM | 1.54 nM | 87.2 nM |  | 65.2 nM | 40800 nM | 8.38 nM |  | 473 nM | 
Cc1ccc(C(=O)Nc2ccc(CN3CCN(C)CC3)c(C(F)(F)F)c2)cc1-n1cc(-c2cnc3[nH]nc(C)c3c2)nn1 | 4.74 nM |  |  |  |  |  |  |  | 79.6 nM |  |  |  |  | 0.15 nM | 2.03 nM |  |  | 0.39 nM |  | 
Cc1ccc(C(=O)Nc2ccc(CN3CCCN(C)CC3)c(C(F)(F)F)c2)cc1-n1cc(-c2cnc3[nH]ncc3c2)nn1 | 8.45 nM |  |  |  |  |  |  |  | 294 nM |  |  |  |  | 0.38 nM | 4.02 nM |  |  | 0.8 nM |  | 
Cc1ccc(C(=O)Nc2ccc(CN3CCN(C)CC3)c(C(F)(F)F)c2)cc1-n1cc(-c2cnc(NCc3ccccc3)nc2)nn1 | 181 nM |  |  |  |  |  |  |  | 3500 nM |  |  |  |  | 1.89 nM | 28.2 nM |  |  | 8.82 nM |  | 
Cc1ccc(C(=O)Nc2ccc(CN3CCOCC3)c(C(F)(F)F)c2)cc1-n1cc(-c2cnc3[nH]ncc3c2)nn1 | 41.1 nM |  |  |  |  |  |  |  | 1560 nM |  |  |  |  | 0.46 nM | 4.46 nM |  |  | 3.41 nM |  | 
